Activity, inhibition and MIC data for three compounds are collected here from ChEMBL document CHEMBL2311473, “Characterization of antimicrobial, cytotoxic, and antiendotoxin properties of short peptides with different hydrophobic amino acids at "a" and "d" positions of a heptad repeat sequence” (J Med Chem, 2013).

As usually defined, the inhibition is the relative decrease from the control value, in per cent. A word on the MIC: it is the smallest concentration in the dilution series that meets the test's criterion for growth inhibition.

Values after ≈ are worked out from the molar mass of the structure shown. Active and inactive are the calls of the source.

Series [1] has as its system RAW264.7. The series can be described thus: Antiinflammatory activity in mouse RAW264.7 cells assessed as inhibition of LPS-induced NO production at 6 uM by Griess method. Set-up: scale not given: the % may be the effect or the level left. Format: functional. The procedure, abridged: (§1)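 RAW 264.7 cells plated at 5 × 10^5/well and exposed to LPS (E. coli 0111:B4, 1 μg/mL) together with peptide at varying doses. Cells with and without LPS served as maximum and basal NO controls. Nitrite in the supernatant measured by Griess reagent at 548 nm against a sodium nitrite standard curve, and percent inhibition of NO calculated.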
For orientation: The Griess reaction detects nitrite, a stable product of nitric oxide.

Series [2] is described as follows: Cytotoxicity against human RBC assessed as induction of membrane depolarization at up to 16 uM by DiSC3(5) staining-based fluorescence assay. Format: cell-based. As to conditions: erythrocyte. Put shortly:
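Membrane potential dye diS-C3-5 preincubated 1 h with hRBC or S. aureus suspensions; I0 is steady-state fluorescence after this incubation. Peptide then added at varying concentrations. Depolarization expressed as percentage fluorescence recovery (Ft) versus peptide concentration.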

A short description of series [3]: Induction of dissipation of diffusion potential in PE/PG lipid vesicles by fluorescence assay. Format: physicochemical. Put shortly: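 SUVs of PC/Chol (8:1 w/w) or PE/PG (7:3 w/w) treated with peptide. Dissipation of diffusion potential taken as percentage fluorescence recovery ~5 min after peptide addition, with valinomycin used for reference levels. Plotted against peptide/lipid molar ratio.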

Series [4] has as its system Lipopolysaccharide (LPS). The series can be described thus: Binding affinity to LPS assessed as inhibition of LPS-induced LAL enzyme activation at 18 uM after 30 mins by spectrophotometric analysis. Put shortly: (§2)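 Chromogenic limulus amoebocyte lysate endotoxin kit. Peptide binding to LPS estimated from inhibition of LPS-induced LAL enzyme activation, i.e. reduced substrate colour, and reported as percentage LPS binding.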

The test system of a further series is Escherichia coli. Nature of the series: Antibacterial activity against Escherichia coli ATCC 10536 after 18 hrs by broth dilution method. As to conditions: ATCC 10536, 18 h. Format: functional. The procedure, abridged: (§3)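 Bacteria grown aerobically at 37 °C in Mueller-Hinton broth to mid-log phase (OD600), diluted to ~10^6 cfu/mL, then mixed 1:1 with 2-fold serial peptide dilutions in water. Incubation ~18 h at 37 °C before MIC read-out (μM).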
Background: In broth dilution the organism is exposed to a series of concentrations in liquid medium.

In a further series the test system is NIH3T3. Nature of the series: Cytotoxicity against mouse 3T3 cells assessed as cell viability up to 25 uM by MTT assay. Format: cell-based. The procedure, abridged:
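Murine 3T3 fibroblasts, grown in DMEM/IMDM with 10% FCS at 37 °C, 5% CO2, seeded at 10000 cells/well. Viability after peptide exposure measured by MTT (mitochondrial dehydrogenase) across a dose range.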

Series [5] deals with Trichophyton mentagrophytes. Nature of the series: Antifungal activity against Trichophyton mentagrophytes after 96 hrs by NCCLS microbroth dilution method. The class given is functional. Put shortly:
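Microbroth dilution in MOPS-buffered RPMI 1640 following NCCLS guidelines. Inoculum 1−5 × 10^3 cells/mL, peptide range 50−0.36 (mass/mL). Plates held in a moist chamber at 35 °C and A492 read after 48 h (Candida spp.), 72 h (A. fumigatus, S. schenckii, C. neoformans) or 96 h (T. mentagrophytes). MIC taken as 90% growth inhibition versus growth control.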

Series [6] has as its system RAW264.7. Nature of the series: Antiinflammatory activity in mouse RAW264.7 cells assessed as inhibition of LPS-induced IL6 secretion at 1.5 to 4.5 uM after 12 hrs by ELISA. Format: functional, cell-based. The procedure, abridged:
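RAW 264.7 cells treated with LPS alone or LPS plus peptide. TNF-α and IL-6 measured by ELISA in culture supernatant and expressed as percentage inhibition of LPS-induced secretion. Mean of three independent experiments, SD shown.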

The subject of a further series is Bacillus subtilis. Nature of the series: Antibacterial activity against Bacillus subtilis ATCC 6633 after 18 hrs by broth dilution method. The class given is functional. As to conditions: ATCC 6633, 18 h. Put shortly: as §3
A further series relates to Staphylococcus aureus. Nature of the series: Antibacterial activity against Staphylococcus aureus ATCC 9144 after 18 hrs by broth dilution method. Format: functional. As to conditions: ATCC 9144, 18 h. The procedure, abridged:
as §3

A further series has as its system Pseudomonas aeruginosa. Nature of the series: Antibacterial activity against Pseudomonas aeruginosa ATCC BAA-427 after 18 hrs by broth dilution method. As to conditions: ATCC BAA-427, 18 h. Format: functional. The procedure, abridged: as §3
In series [7] the test system is Lipopolysaccharide (LPS). The series can be described thus: Binding affinity to FITC-tagged LPS assessed as induction of disintegration up to 40 uM by […]. As to conditions: in the assay text read “fluorescence dequenching” for “circular dichroism”. Put shortly:
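FITC-LPS (0.5 μg/mL) titrated with increasing peptide concentrations. Disaggregation read as dequenching, i.e. rise in FITC fluorescence, monitored after each addition until emission reached equilibrium.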
(CD spectra are sensitive to the conformation of chiral molecules.)

Series [8] deals with Lipopolysaccharide (LPS). Nature of the series: Binding affinity to LPS assessed as inhibition of LPS-induced LAL enzyme activation at 4.5 uM after 30 mins by spectrophotometric analysis. The procedure, abridged:
as §2

Series [9] in a line: Binding affinity to PC/Chol lipid vesicles assessed as increase in helical structure at 36 uM by circular dichroism analysis. The class given is physicochemical. Put shortly:
(§4)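 Peptides (~36 μM) with ~500 μM PC/Chol (8:1 w/w) or PE/PG (7:3 w/w) vesicles. CD spectra 250–190 nm at ~30 °C in 0.2 cm cuvette; 4–6 scans averaged at 20 nm/min, 0.5 nm interval.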

Series [10] relates to RAW264.7. The series can be described thus: Antiinflammatory activity in mouse RAW264.7 cells assessed as inhibition of LPS-induced NO production at 3 uM by Griess method. The class given is functional. Set-up: scale not given: the % may be the effect or the level left. The procedure, abridged: as §1
Series [11] is described as follows: Binding affinity to PE/PG lipid vesicles assessed as increase in helical structure at 36 uM by circular dichroism analysis. Format: physicochemical. Put shortly:
as §4

With `C[C@H](N)C(=O)O` [ALANINE], the Activity is 13% in the series on RAW264.7 [1], “Non-toxic” in series [2], “Active” in [3] and “Toxic” in the series with NIH3T3. Further, the inhibition in the series with Lipopolysaccharide (LPS) [4] is 10%; in the series on Lipopolysaccharide (LPS) [8] it was 3%. Also, the minimum inhibitory concentration (MIC) in the series with Escherichia coli is 4.5 µM (≈ 0.401 µg/mL); in [5], over 25 µM; in the series with Bacillus subtilis it was 20 µM (≈ 1.78 µg/mL); with Staphylococcus aureus it was 6.25 µM (≈ 0.557 µg/mL); in the series with Pseudomonas aeruginosa, 6.25 µM (≈ 0.557 µg/mL). Also, in the series with RAW264.7 [6], the inhibition result was “Active”. For the same compound, in the series on Lipopolysaccharide (LPS) [7], the outcome was Active.
In the case of `CC(C)C[C@H](N)C(=O)O` [LEUCINE], the Activity result is “Toxic” in series [2]; “Active” in [3]; “Active” in [9]; “Toxic” in the series on NIH3T3; 90% with RAW264.7 [10]; “Active” in series [11]. Also, the inhibition entry in the series on Lipopolysaccharide (LPS) [4] and with RAW264.7 [6] was “Active” each time. For the same compound, the minimum inhibitory concentration (MIC) against Escherichia coli is 6.25 µM (≈ 0.82 µg/mL); in [5] it was 1.56 µM (≈ 0.205 µg/mL); against Bacillus subtilis, 10.5 µM (≈ 1.38 µg/mL); with Staphylococcus aureus, 6.25 µM (≈ 0.82 µg/mL); against Pseudomonas aeruginosa, 11.2 µM (≈ 1.47 µg/mL). Moreover, the outcome in the series on Lipopolysaccharide (LPS) [7] was Active. The inhibition in the series with Lipopolysaccharide (LPS) [8] was determined as 72%.
For the compound `CC(C)[C@H](N)C(=O)O` [VALINE], the Activity in the series on RAW264.7 [1] is reported as 50%; in series [2], “Non-toxic”; in series [3], “Active”; in the series with NIH3T3, “Toxic”; in series [11], “Active”. Also, the inhibition came to 29% in the series on Lipopolysaccharide (LPS) [4] and 8% in the series with Lipopolysaccharide (LPS) [8]. Moreover, the MIC amounted to 3 µM (≈ 0.351 µg/mL) against Escherichia coli; 6 µM (≈ 0.703 µg/mL) in series [5]; 6.8 µM (≈ 0.797 µg/mL) in the series with Bacillus subtilis; 5.1 µM (≈ 0.597 µg/mL) in the series with Staphylococcus aureus; 3.2 µM (≈ 0.375 µg/mL) in the series on Pseudomonas aeruginosa. Moreover, in the series with RAW264.7 [6], the inhibition entry was “Active”. The result with Lipopolysaccharide (LPS) [7] was Active.
